Converted amounts (≈) assume the structure as drawn. The source made the active and inactive calls. No cut-off for these calls is given here.
Assays:
[1] = target: T1, Enoyl-acyl carrier reductase (Toxoplasma gondii) (UniProt Q6UCJ9); assay: Inhibition of Toxoplasma gondii enoyl acyl-carrier protein reductase at 1 uM
T1 sequence (whole entry): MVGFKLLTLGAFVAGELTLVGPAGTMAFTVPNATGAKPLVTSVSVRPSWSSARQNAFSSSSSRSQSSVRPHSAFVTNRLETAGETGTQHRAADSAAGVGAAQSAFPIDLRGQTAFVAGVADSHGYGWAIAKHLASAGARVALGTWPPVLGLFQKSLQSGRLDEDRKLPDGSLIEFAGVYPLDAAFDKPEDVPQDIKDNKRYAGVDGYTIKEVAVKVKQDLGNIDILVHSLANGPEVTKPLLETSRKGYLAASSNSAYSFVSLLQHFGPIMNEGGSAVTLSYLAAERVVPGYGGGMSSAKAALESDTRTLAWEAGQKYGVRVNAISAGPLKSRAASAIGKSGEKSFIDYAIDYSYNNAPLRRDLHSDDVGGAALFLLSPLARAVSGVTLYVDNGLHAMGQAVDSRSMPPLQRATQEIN

[2] = test system: Plasmodium falciparum; assay: Antiplasmodial activity against blood stage of drug-sensitive Plasmodium falciparum D6; type: functional
Procedure, shortened: (§1)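 Blood-stage parasites tested in a dose-response growth inhibition assay; values reported in ng/ml.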

[3] = test system: HFF; assay: Cytotoxicity against HFF after 72 hrs by WST-1 assay; type: cell-based; details: human
Procedure, shortened: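 Uninfected human foreskin fibroblast host cells were incubated with compounds for 72 h. Viability was then assessed by WST-1 staining. The effect of DMSO levels in the culture medium was assessed alongside.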

[4] = test system: Toxoplasma gondii; assay: Antiparasitic activity against tachyzoite of Toxoplasma gondii RH expressing yellow fluorescent protein infected in human foreskin fibroblasts after 72 hrs by fluorescence assay
[5] = target: T2, Enoyl-acyl carrier reductase (Toxoplasma gondii, UniProt Q6UCJ9); assay: Inhibition of Toxoplasma gondii enoyl acyl-carrier protein reductase
T2 sequence (Q6UCJ9 whole entry): T1 sequence (whole entry)

[6] = test system: Toxoplasma gondii; assay: Antiparasitic activity against tachyzoite of Toxoplasma gondii RH expressing yellow fluorescent protein infected in human foreskin fibroblasts after 72 hrs by bacterial beta-galactosidase reporter gene assay; type: functional
[7] = test system: Plasmodium falciparum; assay: Antiplasmodial activity against blood stage of drug-resistant Plasmodium falciparum TM91C235; type: functional; procedure, shortened: as §1

| SMILES | inhibition [1] [%] | Activity [2] | Activity [3] [µM] | MIC50 [4] [µM] | IC50 [5] [nM] | MIC50 [6] [µM] | Activity [7] |
| --- | --- | --- | --- | --- | --- | --- | --- |
| CCCc1cc(-c2ccc(Oc3ccc(CNC(=O)c4cc(C)on4)cc3O)c(Cl)c2)no1 | 89 | >10000 ng/mL | > 10 | 4 (≈ 1.87 µg/mL) | 137 |  |  |
| Cc1cc(C(=O)NCc2ccc(Oc3ccc(Cl)cc3Cl)c(O)c2)no1 |  |  |  |  | 19 |  |  |
| N#Cc1ccc(Oc2ccc(-c3cc(CCO)on3)cc2Cl)c(O)c1 | 94 | >10000 ng/mL | > 10 |  | 34 | 8 (≈ 2.85 µg/mL) |  |
| CCCc1cc(-c2ccc(Oc3ccc(C#N)cc3O)c(Cl)c2)no1 | 94 | > 2440 ng/mL | > 10 |  | 29 | 4 (≈ 1.42 µg/mL) | inactive |
| Oc1cc(Cl)ccc1Oc1ccc(Cl)cc1Cl [TRICLOSAN] | 98 | inactive | > 10 | 5 (≈ 1.45 µg/mL) |  |  | inactive |
